One block for each compound: values may come before it. Square brackets hold non-standard residues; d marks the D form. Peptide text beside a SMILES is read from it. * marks the point of attachment. Palmitoyl = CCCCCCCCCCCCCCCC(=O)*; Ahp = NCCCCCCC(=O)O; Ahx = NCCCCCC(=O)O; Sar = CNCC(=O)O
Key:
[1] = molecular target: T1, hGAL1 (human galanin receptor GalR1) (Homo sapiens, UniProt P47211); assay: Competitive binding assay, Eu-labeled galanin, time-resolved fluorescence
T1 sequence (P47211 1-349): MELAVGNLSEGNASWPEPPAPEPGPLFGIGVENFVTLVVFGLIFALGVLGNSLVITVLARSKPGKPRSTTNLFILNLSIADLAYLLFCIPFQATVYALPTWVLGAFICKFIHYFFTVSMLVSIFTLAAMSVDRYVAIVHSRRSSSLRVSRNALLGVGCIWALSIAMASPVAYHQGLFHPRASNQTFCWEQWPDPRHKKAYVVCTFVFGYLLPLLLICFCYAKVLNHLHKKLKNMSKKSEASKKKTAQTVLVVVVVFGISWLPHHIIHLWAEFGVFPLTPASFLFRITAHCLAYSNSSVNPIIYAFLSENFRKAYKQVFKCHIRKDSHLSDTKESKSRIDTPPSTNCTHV

[2] = Rat serum stability; format: in vitro ADME
Method in brief: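 Male Sprague-Dawley rat trunk-blood serum, kept at −80 °C and used within 3 months. 10 μg peptide in 1 mL pre-warmed 25% serum in 0.1 M Tris-HCl pH 7.5 at 37 °C. Sampled at 0, 30 min, 1, 2, 4 and 8 h, quenched with TCA/isopropanol at −20 °C for 20 min, then centrifuged. Intact peptide measured by reverse-phase HPLC; t1/2 fitted from ≥3 independent time-courses.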

[3] = molecular target: T2, hGAL2 (human galanin receptor GalR2) (Homo sapiens, UniProt O43603); assay: Competitive binding assay, Eu-labeled galanin, time-resolved fluorescence
T2 sequence (O43603 1-387): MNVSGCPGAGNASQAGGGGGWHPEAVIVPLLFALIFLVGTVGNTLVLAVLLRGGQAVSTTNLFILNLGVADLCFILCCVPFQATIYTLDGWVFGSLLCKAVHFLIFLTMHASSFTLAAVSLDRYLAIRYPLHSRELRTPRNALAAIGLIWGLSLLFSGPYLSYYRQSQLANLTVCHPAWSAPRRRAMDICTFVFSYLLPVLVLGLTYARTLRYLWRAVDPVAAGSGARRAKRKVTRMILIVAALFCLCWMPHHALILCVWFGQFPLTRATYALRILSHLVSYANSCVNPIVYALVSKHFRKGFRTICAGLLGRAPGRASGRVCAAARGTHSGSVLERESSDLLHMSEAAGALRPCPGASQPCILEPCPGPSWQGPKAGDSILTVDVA

[4] = octanol-water log D, shake-flask / HPLC; cited from earlier work

Ki [1]: ≥ 30 µM
SMILES: CCCCCCCCCCCCCCCC(=O)NCCCC[C@H](NC(=O)[C@@H](CCCCN)NC(=O)[C@@H](CCCCN)NC(=O)[C@H](Cc1ccc(O)cc1)NC(=O)CNC(=O)[C@H](C)NC(=O)[C@H](CO)NC(=O)[C@H](CC(N)=O)NC(=O)[C@H](CC(C)C)NC(=O)[C@@H](NC(=O)[C@H](Cc1c[nH]c2ccccc12)NC(=O)CNC)[C@@H](C)O)C(=O)N[C@H](CCCCN)C(N)=O [D-[des-LLGP]Gal-B2] (H-[Sar]WTLNSAGY[dK][dK]K(Palmitoyl)[dK]-NH2)

Ki [1]: 1.17 ± 0.3 µM
SMILES: CCCCCCCCCCCCCCCC(=O)NCCCC[C@H](NC(=O)[C@H](CCCCN)NC(=O)[C@H](CCCCN)NC(=O)CCCCCNC(=O)[C@H](Cc1ccc(O)cc1)NC(=O)CNC(=O)[C@H](C)NC(=O)[C@H](CO)NC(=O)[C@H](CC(N)=O)NC(=O)[C@H](CC(C)C)NC(=O)[C@@H](NC(=O)[C@H](Cc1c[nH]c2ccccc12)NC(=O)CNC)[C@@H](C)O)C(=O)N[C@@H](CCCCN)C(N)=O [L-Gal(6-Ahx)-B2] (H-[Sar]WTLNSAGY[Ahx]KKK(Palmitoyl)K-NH2)

half-life at 10 µg/mL ([2]; male, Sprague-Dawley, rat, 25% rat serum, pH 7.5): > 10 h
SMILES: CCCCCCCCCCCCCCCC(=O)NCCCC[C@H](NC(=O)[C@@H](CCCCN)NC(=O)[C@@H](CCCCN)NC(=O)CCCCCCNC(=O)[C@H](Cc1ccc(O)cc1)NC(=O)CNC(=O)[C@H](C)NC(=O)[C@H](CO)NC(=O)[C@H](CC(N)=O)NC(=O)[C@H](CC(C)C)NC(=O)[C@@H](NC(=O)[C@H](Cc1c[nH]c2ccccc12)NC(=O)CNC)[C@@H](C)O)C(=O)N[C@H](CCCCN)C(N)=O [D-Gal(7-Ahp)-B2] (H-[Sar]WTLNSAGY[Ahp][dK][dK]K(Palmitoyl)[dK]-NH2)

Ki [1]: ≥ 30 µM
Ki [3]: 27.4 µM
SMILES: CCCCCCCCCCCCCCCC(=O)NCCCC[C@H](NC(=O)[C@H](CCCCN)NC(=O)[C@H](CCCCN)NC(=O)[C@H](Cc1ccc(O)cc1)NC(=O)CNC(=O)[C@H](C)NC(=O)[C@H](CO)NC(=O)[C@H](CC(N)=O)NC(=O)[C@H](CC(C)C)NC(=O)[C@@H](NC(=O)[C@H](Cc1c[nH]c2ccccc12)NC(=O)CNC)[C@@H](C)O)C(=O)N[C@@H](CCCCN)C(N)=O [[des-LLGP]Gal-B2] (H-[Sar]WTLNSAGYKKK(Palmitoyl)K-NH2)

SMILES: CCCCCCCCCCCCCCCC(=O)NCCCC[C@H](NC(=O)[C@H](CCCCN)NC(=O)[C@H](CCCCN)NC(=O)[C@@H]1CCCN1C(=O)CNC(=O)[C@H](CC(C)C)NC(=O)[C@H](CC(C)C)NC(=O)[C@H](Cc1ccc(O)cc1)NC(=O)CNC(=O)[C@H](C)NC(=O)[C@H](CO)NC(=O)[C@H](CC(N)=O)NC(=O)[C@H](CC(C)C)NC(=O)[C@@H](NC(=O)[C@H](Cc1c[nH]c2ccccc12)NC(=O)CNC)[C@@H](C)O)C(=O)N[C@@H](CCCCN)C(N)=O [Gal-B2]
log D [4]: 1.24
increase of t1/2 compared to Gal(1-16) ([2]; rat serum): 80 fold

Source: paper PMC4332549 (ChemMedChem, 2012)
